Laboratory results taken from PMC8268672 (Bioorganic Chemistry, 2021).
Values after ≈ are worked out from the molar mass of the structure shown. Where two headings read alike, the source gives them in different places.

How the values were obtained:
[1] = system: Klebsiella aerogenes (NCIM-2098); experiment: Agar disk diffusion, inhibition zone; assay type: cell-based; conditions: 100 µg/8 mm disc, triplicate, mean ± SD
Adeno virus-2 = experiment: CPE reduction assay in HEL cells; assay type: cell-based; conditions: read-out: Antiviral EC50, Adeno virus-2
[2] = system: Cryptococcus neoformans (ATCC 9011); experiment: MIC, broth microdilution; assay type: cell-based; conditions: ATCC9011, read-out: Minimum inhibitory concentration (MIC), CN
Outline: (§1)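 Antifungal MICs by CLSI broth microdilution in Sabouraud liquid medium. Test compounds and standard drugs are serially diluted two-fold from 512 to 0.25. The fungal broth culture is grown 24 h at 35 °C to a 0.5 McFarland turbidity, then adjusted with sterile solution to the final inoculum.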

[3] = system: Salmonella typhimurium (NCIM-2501); experiment: Agar disk diffusion, inhibition zone; assay type: cell-based; conditions: 100 µg/8 mm disc, triplicate, mean ± SD
MT4 cells = conditions: MT4 cell cultures; colorimetric MTT cell viability assay
[4] = system: Aspergillus fumigatus (NCIM 2081); experiment: MIC, broth microdilution; assay type: cell-based; conditions: NCIM2081, read-out: Minimum inhibitory concentration (MIC), AF
Outline: as §1

[5] = system: Madin Darby canine kidney (MDCK) cells; conditions: dog
Coxsackie virus B4 = experiment: CPE reduction assay in Vero cells; assay type: cell-based; conditions: Enterovirus B, read-out: Antiviral EC50, Coxsackie virus B4
[6] = system: Pseudomonas aeruginosa (MCCB 0035); experiment: MIC, broth microdilution; assay type: cell-based; conditions: read-out: Minimum inhibitory concentration (MIC), PA
Outline: (§2)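 Broth microdilution per CLSI in Mueller-Hinton broth, using two-fold serial dilutions of test compound and reference drugs from 512 to 0.25. Bacterial broth cultures were grown 2-6 h to 0.5 McFarland turbidity, then diluted with sterile solution to the final inoculum. MIC is reported in µg/mL.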

Vero cells = conditions: Vero cell cultures; microscopically detectable alteration of normal cell morphology
Sindbis virus = experiment: CPE reduction assay in Vero cells; assay type: cell-based; conditions: read-out: Antiviral EC50, Sindbis virus
[7] = system: Escherichia coli (ATCC 8739); experiment: Agar disk diffusion, inhibition zone; assay type: cell-based; conditions: 100 µg/8 mm disc, triplicate, mean ± SD
Outline: (§3)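 Agar disk diffusion on Mueller-Hinton agar plates seeded with a standard bacterial suspension. Test compound stock in DMSO, diluted with distilled water; 8 mm sterile filter-paper discs soaked in the solution. Ampicillin was the reference. Plates incubated at 35 °C for 24 h, in triplicate. Read-out is the average inhibition-zone diameter (mm) around each disc.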

[8] = system: Bacillus cereus (NCIM-2458); experiment: MIC, broth microdilution; assay type: cell-based; conditions: NCIM2458, read-out: Minimum inhibitory concentration (MIC), BC
Outline: as §2

[9] = system: Candida albicans (NCIM 2087); experiment: MIC, broth microdilution; assay type: cell-based; conditions: NCIM2087, read-out: Minimum inhibitory concentration (MIC), CA
Outline: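 CLSI broth microdilution in Sabouraud liquid medium, with test compound two-fold serially diluted from 512 to 0.25. Fungal broth culture grown 24 h at 35 °C to 0.5 McFarland turbidity, then adjusted with sterile solution to a final […] inoculum. MIC expressed in µg/mL.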

Human Coronavirus (229E) = experiment: CPE reduction assay in HEL cells; assay type: cell-based; conditions: read-out: Antiviral EC50, Human Coronavirus (229E)
[10] = system: Streptococcus pneumonia (ATCC 49619); experiment: Agar disk diffusion, inhibition zone; assay type: cell-based; conditions: 100 µg/8 mm disc, triplicate, mean ± SD
[11] = system: Influenza A/H1N1 A/Ned/378/05; experiment: CPE reduction assay in MDCK cells; assay type: cell-based; conditions: Influenza A virus
[12] = system: Bacillus cereus (NCIM-2458); experiment: Agar disk diffusion, inhibition zone; assay type: cell-based; conditions: 100 µg/8 mm disc, triplicate, mean ± SD
[13] = system: Staphylococcus aureus (ATCC 29213); experiment: Agar disk diffusion, inhibition zone; assay type: cell-based; conditions: 100 µg/8 mm disc, triplicate, mean ± SD
Outline: as §3

[14] = system: Klebsiella aerogenes (NCIM-2098); experiment: MIC, broth microdilution; assay type: cell-based; conditions: NCIM2098, read-out: Minimum inhibitory concentration (MIC), KA
Outline: (§4)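 Antibacterial MICs by CLSI broth microdilution in Mueller-Hinton broth. Test compounds and standard drugs are serially diluted two-fold from 512 to 0.25. The bacterial broth culture is grown 2-6 h to a 0.5 McFarland turbidity, then adjusted with sterile solution to the final inoculum.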

[15] = system: Cryptococcus neoformans (ATCC 9011); experiment: Agar disk diffusion, inhibition zone; assay type: cell-based; conditions: 100 µg/8 mm disc, triplicate, mean ± SD
Vaccinia virus = experiment: microbe, parasite or virus in culture; assay type: cell-based; conditions: Orthopoxvirus vaccinia, HEL, read-out: Antiviral EC50, Vaccinia virus
[16] = system: Escherichia coli (ATCC 8739); experiment: MIC, broth microdilution; assay type: cell-based; conditions: ATCC8739, read-out: Minimum inhibitory concentration (MIC), EC
Outline: as §2

[17] = system: Pseudomonas aeruginosa (MCCB 0035); experiment: Agar disk diffusion, inhibition zone; assay type: cell-based; conditions: 100 µg/8 mm disc, triplicate, mean ± SD
[18] = system: Human embryonic lung (HEL) cells; conditions: HEL cell cultures; microscopically detectable alteration of normal cell morphology
[19] = system: Candida albicans (NCIM 2087); experiment: Agar disk diffusion, inhibition zone; assay type: cell-based; conditions: 100 µg/8 mm disc, triplicate, mean ± SD
Yellow Fever virus = experiment: microbe, parasite or virus in culture; assay type: cell-based; conditions: Yellow fever virus, Vero, read-out: Antiviral EC50, Yellow Fever virus
Influenza B B/Ned/537/05 = experiment: CPE reduction assay in MDCK cells; assay type: cell-based; conditions: Influenza B virus, read-out: Antiviral EC50, Influenza B B/Ned/537/05, MTS
[20] = system: Lactobacillus casei (NCIM-2651); experiment: Agar disk diffusion, inhibition zone; assay type: cell-based; conditions: 100 µg/8 mm disc, triplicate, mean ± SD
[21] = system: Influenza A/H3N2 A/HK/7/87; experiment: CPE reduction assay in MDCK cells; assay type: cell-based; conditions: Influenza A virus
Punta Toro virus = experiment: CPE reduction assay in Vero cells; assay type: cell-based; conditions: read-out: Antiviral EC50, Punta Toro virus
[22] = system: Staphylococcus aureus (ATCC 29213); experiment: MIC, broth microdilution; assay type: cell-based; conditions: ATCC29213, read-out: Minimum inhibitory concentration (MIC), SA
Outline: as §4

[23] = system: Aspergillus niger (NCIM 2191); experiment: Agar disk diffusion, inhibition zone; assay type: cell-based; conditions: 100 µg/8 mm disc, triplicate, mean ± SD
Outline: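 For the fungal strain, discs soaked in test compound solution (DMSO stock diluted with distilled water) sat on seeded Mueller-Hinton agar. Clotrimazole was the reference. Incubation ran 48 h at 35 °C, in triplicate. Zone of growth inhibition recorded in mm as the mean diameter around each disc.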

[24] = system: Aspergillus fumigatus (NCIM 2081); experiment: Agar disk diffusion, inhibition zone; assay type: cell-based; conditions: 100 µg/8 mm disc, triplicate, mean ± SD
[25] = system: Aspergillus niger (NCIM 2191); experiment: MIC, broth microdilution; assay type: cell-based; conditions: NCIM2191, read-out: Minimum inhibitory concentration (MIC), AN
Outline: as §1

Reovirus-1 = experiment: CPE reduction assay in Vero cells; assay type: cell-based; conditions: read-out: Antiviral EC50, Reovirus-1
Para-influenza-3 virus = experiment: CPE reduction assay in Vero cells; assay type: cell-based, Parainfluenza-3 virus; conditions: Vero, read-out: Antiviral EC50, Para-influenza-3 virus
[26] = read-out: Antiviral EC50, Influenza A/H1N1 A/Ned/378/05, MTS
[27] = read-out: Antiviral EC50, Influenza A/H1N1 A/Ned/378/05, visual CPE score
[28] = read-out: Antiviral EC50, Influenza A/H3N2 A/HK/7/87, MTS
[29] = read-out: Antiviral EC50, Influenza A/H3N2 A/HK/7/87, visual CPE score

In the case of `Cc1ccc(S(=O)(=O)N2C(=O)CSC2c2cccc(Br)c2)cc1` (stereo not drawn) [5c, 2-(3-Bromophenyl)-3-[(4-methylphenyl)sulfonyl]-1,3-thiazolidin-4-one], the “Diameter of growth inhibition zone, KA” value [1] is reported as 14 ± 0.6 mm, the EC50 (Adeno virus-2) is reported as greater than 100 µM and the MIC [2] is reported as 64 mg/L (≈ 155 µM). The “Diameter of growth inhibition zone, ST” value [3] was 12 ± 0.32 mm, the Minimum cytotoxic conc. (MT4 cells) was greater than 125 µM and the MIC [4] was 32 mg/L (≈ 77.6 µM). For the same compound, the “Cytotoxicity, Minimum cytotoxic conc.” value [5] was greater than 100 µM, the EC50 (Coxsackie virus B4) was greater than 100 µM and the MIC [6] was 16 mg/L (≈ 38.8 µM). The Minimum cytotoxic conc. (Vero cells) was greater than 100 µM, the EC50 (Sindbis virus) was greater than 100 µM and the “Diameter of growth inhibition zone, EC” value [7] was 19 ± 0.53 mm. The MIC [8] was 32 mg/L (≈ 77.6 µM), the MIC [9] was 32 mg/L (≈ 77.6 µM) and the EC50 (Human Coronavirus (229E)) was greater than 100 µM. The “Diameter of growth inhibition zone, SP” value [10] was 10 ± 0.9 mm, the EC50 [11, 26] was greater than 100 µM and the EC50 [11, 27] was greater than 100 µM. For the same compound, the “Diameter of growth inhibition zone, BC” value [12] was 12 ± 0.32 mm, the “Diameter of growth inhibition zone, SA” value [13] was 17 ± 1.2 mm and the MIC [14] was 16 mg/L (≈ 38.8 µM). For the same compound, the “Diameter of growth inhibition zone, CN” value [15] was 7.5 ± 0.5 mm, the EC50 (Vaccinia virus) was greater than 100 µM and the MIC [16] was 16 mg/L (≈ 38.8 µM). For the same compound, the “Diameter of growth inhibition zone, PA” value [17] was 16 ± 1.5 mm, the Minimum cytotoxic conc. [18] was greater than 100 µM and the “Diameter of growth inhibition zone, CA” value [19] was 12.1 ± 0.9 mm. The EC50 (Yellow Fever virus) was greater than 100 µM, the EC50 (Influenza B B/Ned/537/05) was greater than 100 µM and the “Diameter of growth inhibition zone, LC” value [20] was 14 ± 0.43 mm. For the same compound, the EC50 [21, 28] was greater than 100 µM, the EC50 [21, 29] was greater than 100 µM and the EC50 (Punta Toro virus) was greater than 100 µM. For the same compound, the MIC [22] was 32 mg/L (≈ 77.6 µM), the “Diameter of growth inhibition zone, AN” value [23] was 12 ± 0.6 mm and the “Diameter of growth inhibition zone, AF” value [24] was 11 ± 1.5 mm. For the same compound, the MIC [25] was 32 mg/L (≈ 77.6 µM), the EC50 (Reovirus-1) was greater than 100 µM and the EC50 (Para-influenza-3 virus) was greater than 100 µM.

`Cc1ccc(S(=O)(=O)N2C(=O)CSC2c2ccccc2Cl)cc1` (stereo not drawn) [5e, 2-(2-Chlorophenyl)-3-[(4-methylphenyl)sulfonyl]-1,3-thiazolidin-4-one] was tested, and the “Diameter of growth inhibition zone, KA” value [1] was 12 ± 0.5 mm, the EC50 (Adeno virus-2) was greater than 100 µM and the MIC [2] was 16 mg/L (≈ 43.5 µM). The “Diameter of growth inhibition zone, ST” value [3] was 10 ± 0.72 mm, the Minimum cytotoxic conc. (MT4 cells) was greater than 125 µM and the MIC [4] was 64 mg/L (≈ 174 µM). For the same compound, the “Cytotoxicity, Minimum cytotoxic conc.” value [5] was greater than 100 µM, the EC50 (Coxsackie virus B4) was greater than 100 µM and the MIC [6] was 32 mg/L (≈ 87 µM). For the same compound, the Minimum cytotoxic conc. (Vero cells) was greater than 100 µM, the EC50 (Sindbis virus) was greater than 100 µM and the “Diameter of growth inhibition zone, EC” value [7] was 19 ± 0.69 mm. It also gave an MIC [8] of 64 mg/L (≈ 174 µM), an MIC [9] of 32 mg/L (≈ 87 µM) and an EC50 (Human Coronavirus (229E)) greater than 100 µM. For the same compound, the “Diameter of growth inhibition zone, SP” value [10] was 10 ± 1.32 mm, the EC50 [11, 26] was greater than 100 µM and the EC50 [11, 27] was greater than 100 µM. For the same compound, the “Diameter of growth inhibition zone, BC” value [12] was 10 ± 0.7 mm, the “Diameter of growth inhibition zone, SA” value [13] was 17 ± 3.6 mm and the MIC [14] was 32 mg/L (≈ 87 µM). The “Diameter of growth inhibition zone, CN” value [15] was 12 ± 0.9 mm, the EC50 (Vaccinia virus) was greater than 100 µM and the MIC [16] was 16 mg/L (≈ 43.5 µM). The “Diameter of growth inhibition zone, PA” value [17] was 18 ± 0.55 mm, the Minimum cytotoxic conc. [18] was greater than 100 µM and the “Diameter of growth inhibition zone, CA” value [19] was 10.8 ± 1.5 mm. The EC50 (Yellow Fever virus) was greater than 100 µM, the EC50 (Influenza B B/Ned/537/05) was greater than 100 µM and the “Diameter of growth inhibition zone, LC” value [20] was 14 ± 0.3 mm. For the same compound, the EC50 [21, 28] was greater than 100 µM, the EC50 [21, 29] was greater than 100 µM and the EC50 (Punta Toro virus) was greater than 100 µM. For the same compound, the MIC [22] was 64 mg/L (≈ 174 µM), the “Diameter of growth inhibition zone, AN” value [23] was 10.2 ± 0.9 mm and the “Diameter of growth inhibition zone, AF” value [24] was 9.6 ± 1.2 mm. For the same compound, the MIC [25] was 32 mg/L (≈ 87 µM), the EC50 (Reovirus-1) was greater than 100 µM and the EC50 (Para-influenza-3 virus) was greater than 100 µM.
